# High-throughput results: PubChem, Sanford-Burnham Center for Chemical Genomics
# Rows were chosen to be rich in hits. Some 1.9% of all compounds tested hit in one or more screens of this group.
# APJ ag = agonists of human apelin receptor APJ, primary screen, CHO-K1 cells, PathHunter beta-arrestin, luminescence; 0% DMSO wells, 100% apelin; P35414; AID 2520, 2010; 330,000 tested, 0.11% active; activation, % at 20 µM;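 active = activation more than six SD over the plate average, tested at 20 µM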;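 note: 0% = DMSO alone and 100% = apelin-13 at 10 nM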
#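 Incubation: overnight seeding, 90 min compound at 25 °C, 1 h detection; test system: PathHunter CHO-K1 APJ (AGTRL-1) beta-arrestin reporter cells; amount: 1000 cells/well; doses: one dose, 20 µM compound, 1% DMSO; measured by: beta-gal luminescence; measure: agonist-driven arrestin binding to APJ; benchmarks: negative DMSO alone, positive Apelin-13 at 10 nM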
# CXCR6 block = CXCR6 receptor inhibitors, primary screen, cell-based, beta-arrestin, luminescence, CHO-K1 PathHunter, 1536-well; 360,000 tested, 0.36% active; AID 602244, 2012; inhibition, % at 20 µM; C-X-C chemokine receptor type 6 (Homo sapiens), O00574; in the data active = inhibition above about 34%, passing the limit was not always enough;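 note: antagonist mode with CXCL16 agonist at 10 nM final; 0% = 10 nM CXCL16 with DMSO and 100% = unstimulated wells without agonist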
# APJ antagonist = antagonists of human apelin receptor APJ, primary screen, CHO-K1 cells, beta-arrestin complementation, luminescence; 330,000 tested, 0.32% active; P35414; inhibition, % at 20 µM; AID 2521, 2010;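 active = inhibition above about 40% at 20 µM, limit read from the data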;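 note: cells challenged with 10 nM apelin-13 agonist together with compound; plate controls were apelin-13 plus DMSO wells for no effect and DMSO wells lacking apelin-13 for full effect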
# CCR6 antag = CCR6 receptor antagonists, primary screen, cell-based, CHO-K1, luminescence, beta-arrestin, uHTS; C-C chemokine receptor type 6 (Homo sapiens), P51684; CHO-K1 CCR6 PathHunter beta-arrestin, CCL20-stimulated; inhibition, % at 20 µM; 340,000 tested, 0.49% active; AID 493098, 2011;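 active = compounds whose inhibition of the agonist-driven luminescence signal at 20 µM reaches about 50%, limit read from the data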;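 note: cells stimulated with CCL20 at 14 nM final; plate controls were DMSO with CCL20 for no effect and DMSO without agonist for full effect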
# Target sequence (P51684 whole entry, looked up): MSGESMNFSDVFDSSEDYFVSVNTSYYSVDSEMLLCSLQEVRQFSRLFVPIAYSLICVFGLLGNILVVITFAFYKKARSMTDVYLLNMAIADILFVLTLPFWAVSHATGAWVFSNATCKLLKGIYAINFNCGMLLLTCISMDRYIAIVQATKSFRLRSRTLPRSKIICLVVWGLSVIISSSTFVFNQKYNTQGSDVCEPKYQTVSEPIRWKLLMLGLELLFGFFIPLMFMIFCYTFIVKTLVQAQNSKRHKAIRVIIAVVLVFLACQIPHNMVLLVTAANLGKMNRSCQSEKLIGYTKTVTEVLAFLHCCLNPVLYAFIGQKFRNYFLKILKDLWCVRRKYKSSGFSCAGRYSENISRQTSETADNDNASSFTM
# EBI2 block = EBI2 receptor antagonists, beta-arrestin recruitment, primary screen, cell-based, luminescence, 7a,25-OHC stimulation, uHTS; G-protein coupled receptor 183 (Homo sapiens), P32249; 360,000 tested, 0.81% active; 7a,25-OHC stimulated; inhibition, % at 5 µM; AID 651636, 2012; in the data active = inhibition above about 38%;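 note: enzyme fragment complementation signal reports receptor beta-arrestin coupling in cells; 0% = agonist plus DMSO wells and 100% = wells without agonist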
# TAG inh = inhibitors of triacylglycerol accumulation, primary screen, cell-based, uHTS, fluorescence, H9c2; H9c2 cells, Nile Red lipid (TAG) fluorescence; cells loaded with 200 µM oleic acid; inhibition, % at 12.5 µM; 230,000 tested, 0.66% active;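 active = pattern-corrected inhibition of lipid staining of at least 50% with the nuclear-stain viability signal not falling by more than 50%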;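 note: 0% = DMSO wells and 100% = triacsin C control wells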
# APJ ag conf = agonists of human apelin receptor APJ, confirmation, cell-based, single concentration, CHO-K1, beta-arrestin, luminescence; shares compounds with APJ ag; CHO-K1 APJ PathHunter beta-arrestin; activation, % at 20 µM; 310 tested, 10% active; AID 2764, 2010;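 active = activation above 40%, taking the highest of four retests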;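 note: plate controls were DMSO wells for no effect and apelin-13 at 10 nM for full effect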
# * = called active by the depositor; nt = no result given.
SMILES,APJ ag,CXCR6 block,APJ antagonist,CCR6 antag,EBI2 block,TAG inh,others
Cc1ccc2nc(N(CCCN(C)C)C(=O)c3ccc(S(=O)(=O)N4CCc5ccccc5C4)cc3)sc2c1,79*,-9,-40,13,8,69*,APJ ag conf=46*
O=C(COC(=O)c1ccc(F)c(S(=O)(=O)N2CCOCC2)c1)Nc1ccc2[nH]c(=O)[nH]c2c1,4,8,-52,-3,-10,-5,
Cc1cccc(/C(N)=N/OC(=O)c2cccc3ccccc23)c1,36*,-33,-128,nt,-3,-3,APJ ag conf=32
CCCCCN=C(N)N/N=C/c1c[nH]c2ccc(OC)cc12,35*,27,-20,55*,5,124,APJ ag conf=39
N#CC1=C(c2ccccc2)/C(=C/c2ccccc2)OC1=O,17*,35,-18,64*,5,9,APJ ag conf=12
CCOc1ccc(N2CC(=O)SC2=S)cc1,1,3,11,19,12,nt,
COc1ccc(C(=O)O/N=C(\N)c2ccccc2Cl)cc1OC,11*,-18,-40,-15,-12,nt,APJ ag conf=39
Cc1ccc2[nH]c(O)c(N=Nc3nc4ccccc4s3)c2c1,-7,42*,30,49,18,19,
Cc1cc(C)n(C(=O)Cn2nc(C)c(Br)c2C)n1,-3,1,1,1,1,0,
CCOC(=O)C1(CCc2ccccc2)CCN(C(=O)c2cnc(C)cn2)CC1,-2,-2,7,14,-1,21,
CN(N)c1ccc2c(C(F)(F)F)cc(C(F)(F)F)nc2n1,-2,-2,13,-1,-3,nt,
COc1ccccc1/C=C/C(=O)OCC(=O)Nc1c(C)nn(-c2ccccc2)c1C,-1,5,-6,5,-7,-4,
COc1ccccc1N1CCN(C(=O)C2CC2)CC1,-2,0,9,-6,0,-15,
O=C1NC[C@@H](CCCCN2CCN(CCc3ccc(O)cc3)C(=O)C2=O)N(Cc2ccccc2)C1=O,nt,-3,nt,nt,-7,nt,
COc1ccc(C(=O)/C=C/c2cc(OC)c(O)c(OC)c2)c(F)c1,-1,21,-4,51*,11,0,
O=C(NCc1c(Cl)cccc1Oc1ccccc1)c1ccccc1,-4,3,21,20,7,-12,
Cc1cc(C)cc(S(=O)(=O)c2cn(C)c3cc(N4CCN(C)CC4)c(F)cc3c2=O)c1,38*,6,14,6,-5,nt,APJ ag conf=21
COc1ccc(C(=O)N/C(=C\c2ccco2)C(=O)OCc2ccco2)cc1,0,-7,-6,10,-7,5,
Cc1cc(C)c(S(=O)(=O)Nc2ccc3c4c(cccc24)CC3)c(C)c1,-1,11,13,17,46*,58*,
COc1cccc(-c2cc3c(c4c2ccn4C)C2CCC3C2)c1 (centres undefined),nt,2,nt,nt,12,nt,
CC(C)n1nc(C(=O)Nc2cccc(S(=O)(=O)N3CCOCC3)c2)c2ccccc2c1=O,5,3,6,20,-19,4,
Nc1c(C(O)(C(F)(F)F)C(F)(F)F)cc(C(O)(C(F)(F)F)C(F)(F)F)c2ccccc12,50*,4,-9,6,-21,-11,APJ ag conf=37
Cc1[nH]c2ccccc2c1N=Nc1ccccc1C(=O)O,-6,17,4,36,3,nt,
CCS(=O)(=O)N1CCC(C(=O)N2CCN(Cc3ccccc3)CC2)CC1,-3,2,-8,-5,2,nt,
C/C=C(/CCC1NCCc2c1[nH]c1ccccc21)[Si](C)(C)C (centres undefined),nt,19,nt,51*,3,38,
SMILES,APJ ag,CXCR6 block,APJ antagonist,CCR6 antag,EBI2 block,TAG inh,others
Cc1cc(OCC(=O)O/N=C(\N)c2ccccc2)ccc1Br,-1,5,-6,20,-1,-8,
CC1=C(C(=O)OCc2ccc3c(c2)OCO3)C(c2ccc(F)cc2)NC(=O)N1 (centres undefined),29*,4,7,-6,2,nt,APJ ag conf=9
CC(C)c1ccccc1NC(=O)CNCCOc1ccccc1F,-4,4,15,6,-11,nt,
CC1=C(c2ccc(C)cc2)[N+](=O)C(C)(C)N1[O-],10*,0,-126,3,-9,-10,APJ ag conf=24
CCOC(=O)N=Nc1c(O)n(CC(=O)OC)c2ccccc12,-2,-2,2,12,4,4,
CCCc1cc(C(=O)Nc2sc3c(c2C(=O)OCC)CCCC3)no1,68*,-3,16,-2,7,5,APJ ag conf=1
COc1ccc(S(=O)(=O)NC2CC2)cc1-n1cnnn1,14*,-5,-26,7,-6,nt,APJ ag conf=8
Cc1c(C(=O)N2CCN(C/C=C/c3ccccc3)CC2)oc2c(F)cccc12,-4,3,-8,13,32,1,
Cc1ccc(F)cc1NC(=O)CSc1nc(Nc2ccccc2)nc(N2CCOCC2)n1,11,6,-18,5,-1,43,
CCOc1ccccc1-c1nc(-c2ccc(NC(=O)Cc3ccc(OC)cc3)cc2)no1,22*,0,-10,-1,0,-7,APJ ag conf=20
COCc1ccc(CN2CCCCC2C(=O)Nc2ccc(Oc3ccccc3)nc2)o1 (centres undefined),1,2,-7,8,33,-5,
O=C(NC(Cc1ccccc1)C(=O)N1CCN(S(=O)(=O)c2ccccc2F)CC1)c1ccccc1 (centres undefined),26*,0,7,0,4,1,APJ ag conf=9
Cc1ccc(C(=O)NCCNC(=O)c2ccccn2)cc1,1,2,3,4,-3,nt,
CCCCC[C@@H]1C=C(C(=O)O)[C@H](c2ccc3c(c2)OCO3)N1S(=O)(=O)c1ccc(C)cc1,-5,-2,20,11,2,-5,
CCOC(=O)c1oc2nc3c(cc2c1N)CCCC3,117*,1,2,14,9,-2,APJ ag conf=3
C=C1C(=O)OC2CC1C(OC(C)=O)CC(C)=CCCC(C)=CCCC2(C)O (centres undefined),nt,-5,nt,nt,51*,nt,
CN(C)S(=O)(=O)c1ccc(-c2csc(N/N=C/c3ccco3)n2)cc1,24*,-2,-40,-14,-44,25,APJ ag conf=44*
Cc1ccc(S(=O)(=O)N2CCCC2C(=O)NCc2ccccc2F)cc1 (centres undefined),-3,-2,-2,18,5,-4,
